CAL PDZ FP-1: blocks peptide binding to human CAL PDZ domain; purified CAL PDZ, TMR-peptide fluorescence polarization, 1 h; inhibition, % at 20 µM; 330,000 compounds, 0.02% hits; AID 504414;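 active = highest replicate inhibition of at least 40%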
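System: purified tagged CAL PDZ domain construct (CerCALP). Schedule: 1 h incubation at room temperature before polarization reading. Medium: 25 mM sodium phosphate pH 7.4, 150 mM NaCl, TCEP, IgG, Thesit. Read-out: percent inhibition from loss of millipolarization. Measured by: FP readout, S and P plane fluorescence. Probe or stimulus: fluorescent TMR peptide probe.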
CAL PDZ FP-2: CAL PDZ (human) peptide binding inhibition; purified CAL PDZ, TMR-peptide fluorescence polarization, 1 h; 300,000 compounds, 0.92% hits; inhibition, % at 24.9 µM; AID 602252; Q9HD26;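 active = mean inhibition of at least 30% with at least half of replicates also reaching 30%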
ARNT TACC3 PPI: disrupts binding between human ARNT and TACC3. 390,000 compounds, 0.66% hits. Q9Y6A5. AID 623870. AlphaScreen His-ARNT PAS-B/GST-TACC3 binding, luminescence; TACC3 fragment carries E629A point mutation. inhibition, % at 9.99 µM;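 active = mean inhibition of replicates at least 50% and at least half of replicates each reaching 50%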
Of the large screens only hits and unclear results are named; the others gave an inactive call; ! = not confirmed by another sample. The list is not random: actives were taken first. Their share in the collection is about 1.2%.

COc1cc(/C=N\NC(=O)c2sc(N)nc2C)cc(OC)c1OC	ARNT TACC3 PPI 49
C[C@H](CO)N1C[C@H](C)[C@H](CN(C)S(=O)(=O)c2ccc(Cl)cc2)Oc2ccc(NC(=O)Nc3ccccc3)cc2CC1=O	none (no result: CAL PDZ FP-1, CAL PDZ FP-2)
CN1CCN(C(=O)[C@H]2[C@H](CO)[C@H]3Cn4c(cccc4=O)[C@H]3N2Cc2ccccc2F)CC1	none (no result: CAL PDZ FP-1, CAL PDZ FP-2)
Cc1noc(C)c1NC(=O)Nc1ccc2c(c1)C(=O)N([C@@H](C)CO)C[C@H](C)[C@@H](CN(C)C(=O)C1CCCCC1)OCCCC[C@H](C)O2	none (no result: CAL PDZ FP-1, CAL PDZ FP-2)
CC(NC(=O)C12CC3CC(C1)CC(n1cncn1)(C3)C2)C12CC3CC(CC(C3)C1)C2 (stereo not drawn)	CAL PDZ FP-2 57
Cc1cccc2cccnc12	none (no result: ARNT TACC3 PPI)
Oc1c(CNc2ccccc2)cc(COCc2ccccc2)c2cccnc12	ARNT TACC3 PPI 57
Cc1c(NS(=O)(=O)c2ccccc2)c(=O)n(-c2ccccc2)n1C	none
Cc1nc(C)c(CC(=O)N/N=C/c2ccc(O)cc2)c(=O)[nH]1	CAL PDZ FP-2 56
CC(c1cccs1)N(Cc1ccco1)C(=S)Nc1ccccc1Cl (stereo not drawn)	none
CC(C)(C)NC(=O)Cn1c(Cl)nc2ccccc21	CAL PDZ FP-2 69
C[C@@H]1CN([C@@H](C)CO)C(=O)Cc2cc(NS(=O)(=O)c3cn(C)cn3)ccc2O[C@H]1CN(C)Cc1ccncc1	none (no result: CAL PDZ FP-1, CAL PDZ FP-2)
O=C(C=Cc1ccc2c(c1)OCO2)OCC=Cc1ccc2c(c1)OCO2	CAL PDZ FP-2 53
CC1CC(C)(C)NC(=S)N1CCC(=O)NCc1ccc(F)cc1 (stereo not drawn)	none (no result: ARNT TACC3 PPI)
COc1cc2c(C#N)c(N3CCOCC3)nc(N)c2c(N)n1	ARNT TACC3 PPI 69 (no result: CAL PDZ FP-1)
CCc1ccc(NC(=S)Nn2cnnc2)cc1	CAL PDZ FP-2 63
N=C1SCC(=O)N1c1ncc(Cc2ccccc2Cl)s1	CAL PDZ FP-2 30
Cc1nc2ccccc2c(=O)n1/N=C/c1cc(Br)ccc1O	ARNT TACC3 PPI 59.5
C/C=C/c1ccc([C@H]2[C@@H](CNS(C)(=O)=O)N(CC3CCCC3)[C@H]2CO)cc1	none (no result: CAL PDZ FP-1, CAL PDZ FP-2)
CNC[C@@H]1Oc2cc(C#CC3(O)CCCC3)ccc2S(=O)(=O)N([C@H](C)CO)C[C@H]1C	none (no result: CAL PDZ FP-1, CAL PDZ FP-2)
C/C=C/c1ccc2c(c1)O[C@@H](CN(C)C(=O)CN1CCOCC1)[C@@H](C)CN([C@@H](C)CO)S2(=O)=O	none (no result: CAL PDZ FP-1, CAL PDZ FP-2)
CCOc1cc(N2CCOCC2)c(OCC)cc1NC(=O)c1ccc(C)cc1	none
Cc1cccc(NC(=O)Nc2ccc3c(c2)C(=O)N(C)[C@@H]2CC[C@H](CC(=O)O)O[C@H]2CO3)c1	none (no result: CAL PDZ FP-1, CAL PDZ FP-2)
COc1ccc(/C=N/NC(=O)c2cc[n+]([O-])cc2)cc1O	ARNT TACC3 PPI 72 (no result: CAL PDZ FP-2)
COc1ccc(NC(=O)CSc2nc3sc(C)cc3c(=O)n2C)cc1	none
CC(C)n1cnc2c(NCc3ccccc3)cc(N[C@H](C)CO)cc21	ARNT TACC3 PPI 34
C[C@H]1CN([C@@H](C)CO)C(=O)c2ccccc2-c2ccccc2CO[C@H]1CN(C)S(=O)(=O)c1ccc(Cl)cc1	none (no result: CAL PDZ FP-1, CAL PDZ FP-2)
O=C(C[C@@H]1C[C@@H]2c3cc(NS(=O)(=O)c4ccccc4)ccc3O[C@@H]2[C@H](CO)O1)NCC1CC1	none (no result: CAL PDZ FP-1, CAL PDZ FP-2)
c1cncc(-c2nc3cc4ccccc4cc3[nH]2)c1	none
O=C(N/C(=C\c1ccc(Cl)cc1)C(=O)N1CCCCC1)c1ccco1	CAL PDZ FP-2 82 (no result: ARNT TACC3 PPI)
O=C(NN=Cc1cc(Cl)ccc1[N+](=O)[O-])c1cccc2ccccc12	none
C/C(=N\NC(=O)CCCNc1ccc(C)cc1)c1ccccn1	ARNT TACC3 PPI 47.8
C/C(=N\NC(=O)c1cc2ccccc2cc1O)c1cc2ccccc2o1	none
Cc1ccc(/C=C/C(=O)Nc2cccnc2)o1	none
CNC(=O)C[C@H]1CC[C@@H]2[C@H](COC[C@H](O)CN2Cc2ccncc2)O1	none (no result: CAL PDZ FP-1, CAL PDZ FP-2)
CCOc1cc2c(C#N)c(N3CCCCC3)nc(N)c2c(N)n1	none (no result: CAL PDZ FP-2)
C[C@@H]1CN([C@@H](C)CO)C(=O)c2cc(C#CCN(C)C)cnc2O[C@@H]1CN(C)C(=O)Nc1cc(F)ccc1F	none (no result: CAL PDZ FP-1, CAL PDZ FP-2)
O=Cc1ccc2cccnc2n1	none
COc1ccccc1OCc1nc2ccccc2[nH]1	none
CC(C)(C)NC(=O)Cn1c(SCC(=O)NC2CCCC2)nc2ccccc21	none
O=C(C[C@H]1C=C[C@H](NC(=O)Nc2ccccc2)[C@@H](CO)O1)NCc1cccc(F)c1	none (no result: CAL PDZ FP-1, CAL PDZ FP-2)

Compound activity deposited in PubChem BioAssay by Broad Institute.
